In ChEMBL document CHEMBL1275287, “Synthesis and molluscicidal evaluation of some new pyrazole, isoxazole, pyridine, pyrimidine, 1,4-thiazine and 1,3,4-thiadiazine derivatives incorporating benzofuran moiety” (Eur J Med Chem, 2010):
Active and inactive are the calls of the source. No cut-off for these calls is given here.

Assays:
Type in all cases: functional, organism-based
Biomphalaria alexandrina [1] = assay: Molluscicidal activity against Biomphalaria alexandrina at 10 ppm after 24 hrs
Procedure, shortened: (§1)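 Field-collected snails (about 7 mm shell diameter) held in the lab 10 days before testing and fed lettuce daily. Compound dissolved with two drops Tween 20 plus 2 mL DMSO, then suspended in untreated raw Nile/canal water in aerated glass jars. Three concentrations between 1 and 10 ppm; ten snails per jar, 24 h at 25 °C. Triplicate runs; mean killed snails recorded. Controls received water with Tween 20/DMSO only.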

Biomphalaria alexandrina [2] = assay: Molluscicidal activity against Biomphalaria alexandrina at 1 ppm after 24 hrs; procedure, shortened: as §1
Biomphalaria alexandrina [3] = assay: Molluscicidal activity against Biomphalaria alexandrina at 5 ppm after 24 hrs; procedure, shortened: as §1

| Compound | Activity (Biomphalaria alexandrina [1]) | Activity (Biomphalaria alexandrina [2]) | Activity (Biomphalaria alexandrina [3]) |
| --- | --- | --- | --- |
| Cc1cn2c(nc1=O)S/C(=C\c1cn(-c3ccccc3)nc1-c1cc3ccccc3o1)C(c1cc3ccccc3o1)=N2 | inactive | inactive | inactive |
| C(=C1/Sc2ccccc2N=C1c1cc2ccccc2o1)/c1cn(-c2ccccc2)nc1-c1cc2ccccc2o1 | inactive | inactive | inactive |
| S=C1N=C(c2cn(-c3ccccc3)nc2-c2cc3ccccc3o2)CC(c2cc3ccccc3o2)N1 (stereo unspecified) | inactive | inactive | inactive |
| C(=C1/Sc2nncn2N=C1c1cc2ccccc2o1)/c1cn(-c2ccccc2)nc1-c1cc2ccccc2o1 | Active | inactive | Active |
| c1ccc(-n2cc(C3CC(c4cc5ccccc5o4)=NN3)c(-c3cc4ccccc4o3)n2)cc1 (stereo unspecified) | Active | inactive | Active |
| O=C(Nc1ccc([N+](=O)[O-])cc1Cl)c1cc(Cl)ccc1O | Active | Active | Active |
| NC(=S)N1N=C(c2cc3ccccc3o2)CC1c1cn(-c2ccccc2)nc1-c1cc2ccccc2o1 (stereo unspecified) | inactive | inactive | inactive |
| O=C(/C(Br)=C/c1cn(-c2ccccc2)nc1-c1cc2ccccc2o1)c1cc2ccccc2o1 | inactive | inactive | inactive |
| O=C(c1cc2ccccc2o1)C(Br)C(Br)c1cn(-c2ccccc2)nc1-c1cc2ccccc2o1 (stereo unspecified) | inactive | inactive | inactive |
| O=C(/C=C/c1cn(-c2ccccc2)nc1-c1cc2ccccc2o1)c1cc2ccccc2o1 | Active | inactive | Active |
| c1ccc(-n2cc(C3CC(c4cc5ccccc5o4)=NO3)c(-c3cc4ccccc4o3)n2)cc1 (stereo unspecified) | inactive | inactive | inactive |
| N#Cc1c(-c2cn(-c3ccccc3)nc2-c2cc3ccccc3o2)cc(-c2cc3ccccc3o2)nc1N | Active | inactive | Active |
